The subject of one experiment is Bacillus anthracis. In words: Antibacterial activity against Bacillus anthracis Sterne after 24 hrs by NCCLS method. It counts as functional.
Experiment [1] concerns Escherichia coli. In words: Antibacterial activity against Escherichia coli B/r after 24 hrs by NCCLS method. It counts as functional. The method in brief: (§1)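 MIC taken as the lowest agent concentration preventing visible bacterial growth after 24 h incubation at 37 °C.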
The test system of the next experiment is Pseudomonas aeruginosa. In words: Antibacterial activity against Pseudomonas aeruginosa H45006 after 24 hrs by NCCLS method. It counts as functional. The conditions noted are these: H45006, 24 h. Summed up:
as §1

For another experiment, the system named is Micrococcus luteus. Briefly: Antibacterial activity against Micrococcus luteus WT after 24 hrs by NCCLS method. It counts as functional. The method in brief: as §1
In experiment [2] the test system is Escherichia coli. Briefly: Inhibition of Escherichia coli M15 DXR at 100 uM.
The nature of experiment [3]: Inhibition of Escherichia coli M15 DXR.
Experiment [4] is described as follows: Cytotoxicity against human WI38 cells after 24 hrs by MTS assay. It counts as cell-based. Conditions: WI-38, 24 h.
Experiment [5] can be described thus: Cytotoxicity against human BEAS2B cells after 24 hrs by MTS assay. It counts as cell-based. Conditions: BEAS-2B. (In general: Tetrazolium dyes change colour on reduction, which living cells bring about.)

Values after ≈ are worked out from the molar mass of the structure shown.

As to `O=P(O)(O)CCc1ccc(O)c(O)c1`, the MIC was 1000 µM (≈ 218 µg/mL) against Bacillus anthracis, over 1000 µM against Escherichia coli [1], 1000 µM (≈ 218 µg/mL) in the experiment with Pseudomonas aeruginosa and over 1000 µM with Micrococcus luteus.

Turning to `O=c1n(O)ccn1Cc1ccccc1`, in the experiment with Escherichia coli [2], the inhibition was determined as 19%.

In the case of `O=c1cc(Cc2ccccc2)occ1O`, the inhibition in the experiment with Escherichia coli [2] worked out at 0%.

`O=c1ccn(O)c(=O)n1Cc1ccccc1` had an inhibition in the experiment on Escherichia coli [2] of 0%.

For the compound `O=c1cc(Cc2ccccc2)[nH]cc1O`, the inhibition in the experiment with Escherichia coli [2] turned out to be 0%.

In the experiment with Escherichia coli [2], `O=C(O)CCc1ccc(O)c(O)c1` displayed an inhibition of 26.2%.

In the case of `Oc1ccc(Cc2ccccc2)cc1O`, half-maximal inhibition in experiment [3] (IC50) was put at 22.4 µM. The MIC with Bacillus anthracis was found to be 200 µM (≈ 40 µg/mL); in the experiment with Escherichia coli [1], 1000 µM (≈ 200 µg/mL); against Pseudomonas aeruginosa, 200 µM (≈ 40 µg/mL); against Micrococcus luteus it was 200 µM (≈ 40 µg/mL).

Take `Nc1cc(-c2ccccc2)ccc1O`: in the experiment on Escherichia coli [2], the inhibition is 0%.

In turn, `O=C(O)c1cc(-c2ccccc2)ccc1O` returned an inhibition in the experiment on Escherichia coli [2] of 0%.

`NC[C@H]1O[C@H](O[C@H]2[C@H](O)[C@@H](O[C@H]3O[C@H](CO)[C@@H](O)[C@H](N)[C@H]3O)[C@H](N)C[C@@H]2N)[C@H](O)[C@@H](O)[C@@H]1O` [KANAMYCIN]: the MIC in the experiment with Bacillus anthracis was determined as 5 µM (≈ 2.42 µg/mL); against Escherichia coli [1], 10 µM (≈ 4.85 µg/mL); with Pseudomonas aeruginosa it was 200 µM (≈ 96.9 µg/mL); in the experiment on Micrococcus luteus it was 20 µM (≈ 9.69 µg/mL).

Compound `O=CN(O)CCCP(=O)(O)O` [FOSMIDOMYCIN] had an IC50 in experiment [3] of 0.08 µM. For the same compound, the MIC is 100 µM (≈ 18.3 µg/mL) in the experiment on Bacillus anthracis, 10 µM (≈ 1.83 µg/mL) against Escherichia coli [1], 20 µM (≈ 3.66 µg/mL) against Pseudomonas aeruginosa and over 1000 µM against Micrococcus luteus.

With `[O-][n+]1cccc(-c2ccccc2)c1`, in the experiment with Escherichia coli [2], the inhibition turned out to be 0%.

For `CC1(C)S[C@@H]2[C@H](NC(=O)[C@H](N)c3ccccc3)C(=O)N2[C@H]1C(=O)O` [AMPICILLIN], the MIC is 0.1 µM (≈ 0.0349 µg/mL) against Bacillus anthracis, 5 µM (≈ 1.75 µg/mL) against Escherichia coli [1], 500 µM (≈ 175 µg/mL) against Pseudomonas aeruginosa and 1 µM (≈ 0.349 µg/mL) against Micrococcus luteus.

Take `O=C(Cc1ccccc1)NO`: in the experiment on Escherichia coli [2], the inhibition stood at 26%.

`Oc1ccc(-c2ccccc2)cc1O`: the MIC stood at 200 µM (≈ 37.2 µg/mL) against Bacillus anthracis, 500 µM (≈ 93.1 µg/mL) with Escherichia coli [1], 200 µM (≈ 37.2 µg/mL) against Pseudomonas aeruginosa and 200 µM (≈ 37.2 µg/mL) in the experiment with Micrococcus luteus.

The compound `Oc1cnc(Cc2ccccc2)nc1O` showed an inhibition in the experiment on Escherichia coli [2] of 30%.

In the case of `Oc1ccc(-c2ccccc2)cn1`, the IC50 in experiment [3] stood at 75 µM.

Turning to `O=c1ccc(-c2ccccc2)cn1O` [1-HYDROXY-5-PHENYLPYRIDIN-2(1H)-ONE], the IC50 was over 300 µM in experiment [4], 1.4 µM in experiment [3] and over 300 µM in experiment [5]. Also, the MIC with Bacillus anthracis was 20 µM (≈ 3.74 µg/mL); in the experiment on Escherichia coli [1], 100 µM (≈ 18.7 µg/mL); against Pseudomonas aeruginosa, 50 µM (≈ 9.36 µg/mL); in the experiment with Micrococcus luteus, 100 µM (≈ 18.7 µg/mL).

Broadly, the MIC is the smallest concentration in the dilution series that meets the test's criterion for growth inhibition. Low readings indicate inhibition by little substance, high ones a need for much substance. The term inhibition denotes the drop in the measured response relative to a control, in per cent. A low value points to a weak effect. The IC50 is the concentration that inhibits the measured activity by half. A high value points to a need for much substance.

The record behind these values is ChEMBL document CHEMBL1154689, “Coordination chemistry based approach to lipophilic inhibitors of 1-deoxy-D-xylulose-5-phosphate reductoisomerase” (J Med Chem, 2009).
